B1: Osa-1-4 twister ribozyme (parent)
chain: CCGCCUAACACUGCCAAUGCCGGUCCCAAGCCCGGAUAAAAGUGGAGGGGGCGG

Variants of: B1
Test: self-cleavage, relative activity (ratio to wild type); higher = more cleavage; co-transcriptional
Procedure, shortened: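 A DNA template for a 54-nucleotide Oryza sativa twister ribozyme was synthesised with 97 % wild-type base and 1 % of each other base at the 48 positions downstream of the cleavage site. It was transcribed in vitro for 2 h at 37 °C, allowing co-transcriptional self-cleavage, then reverse-transcribed with a template-switching oligonucleotide, PCR-amplified and deep-sequenced. Cleavage status was scored from reads with or without upstream sequence. Relative activity is fraction cleaved normalised to wild type.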

| Variant | self-cleavage |
| --- | --- |
| C25G C9G | 0.07 |
| C25G C9U | 0.03 |
| C25G C9A | 0.02 |
| C26A G44U | 0.05 |
| C26A G44A | 0.05 |
| C26A G44C | 0.05 |
| C25G G19C | 0.03 |
| C25G G19A | 0.06 |
| C25G G19U | 0.04 |
| C26A G35C | 0.04 |
| C26A G35A | 0.06 |
| C26A G35U | 0.04 |
| C25U C27U | 0.17 |
| C25U C27A | 0.06 |
| C25U C27G | 0.06 |
| C25A C33U | 0.07 |
| C25A C33G | 0.02 |
| C25A C33A | 0.05 |
| C25G G47C | 0.02 |
| C25G G47A | 0.05 |
| C25G G47U | 0.03 |
| C26A G54C | 0.05 |
| C26A G54A | 0.06 |
| C25U G42C | 0.11 |

| Variant | self-cleavage |
| --- | --- |
| C25U G42U | 0.05 |
| C25U G42A | 0.22 |
| C25U G54U | 0.56 |
| C25U G54A | 0.34 |
| C25U G54C | 0.31 |
| C25A C9G | 0.08 |
| C25A C9U | 0.06 |
| C25A C9A | 0.05 |
| C25A G23U | 0.03 |
| C25A G23A | 0.06 |
| C25A G23C | 0.02 |
| C25U G49C | 0.06 |
| C25U G49A | 0.77 |
| C25U G49U | 0.71 |
| C25G G54U | 0.25 |
| C25G G54A | 0.11 |
| C25G G54C | 0.07 |
| C25G G34U | 0.07 |
| C25G G34C | 0.06 |
| C25G G34A | 0.08 |
| C26A C27A | 0.05 |
| C26A C27G | 0.03 |
| C26A C27U | 0.03 |
| C25A G34U | 0.11 |

| Variant | self-cleavage |
| --- | --- |
| C25A G34C | 0.06 |
| C25A G34A | 0.11 |
| C25U U18A | 0.75 |
| C25U U18G | 0.89 |
| C25U U18C | 0.84 |
| C25U G44A | 0.32 |
| C25U G44U | 0.56 |
| C25U G44C | 0.84 |
| C26A G42U | 0.02 |
| C26A G42A | 0.04 |
| C26A G42C | 0.03 |
| C25A C26G | 0.05 |
| C25A C26A | 0.04 |
| C25A C26U | 0.08 |
| C25A C31U | 0.03 |
| C25A C31A | 0.04 |
| C25A C31G | 0.03 |
| C25A G45C | 0.03 |
| C25A G45A | 0.03 |
| C25A G45U | 0.03 |
| C26A G13A | 0.02 |
| C26A G13U | 0.02 |
| C26A G13C | 0.01 |
| C25A C27A | 0.06 |

| Variant | self-cleavage |
| --- | --- |
| C25A C27U | 0.03 |
| C25A C27G | 0.03 |
| C25U C52A | 0.66 |
| C25U C52U | 0.9 |
| C25U C52G | 0.8 |
| C25U G13U | 0.03 |
| C25U G13A | 0.07 |
| C25U G13C | 0.02 |
| C25G G22C | 0.03 |
| C25G G22U | 0.06 |
| C25G G22A | 0.09 |
| C25U G19A | 0.14 |
| C25U G19C | 0.04 |
| C25U G19U | 0.08 |
| C25G C52U | 0.11 |
| C25G C52G | 0.12 |
| C25G C52A | 0.08 |
| C25A U18C | 0.15 |
| C25A U18A | 0.1 |
| C25A U18G | 0.35 |
| C25G U24A | 0.03 |
| C25G U24G | 0.02 |
| C25G U24C | 0.03 |
| C25U C33U | 0.31 |

| Variant | self-cleavage |
| --- | --- |
| C25U C33A | 0.06 |
| C25U C33G | 0.06 |
| C25A C52G | 0.17 |
| C25A C52A | 0.14 |
| C25A C52U | 0.17 |
| C25G U43G | 0.04 |
| C25G U43C | 0.06 |
| C25G U43A | 0.08 |
| C25U G51C | 0.06 |
| C25U G51A | 0.51 |
| C25U G51U | 0.17 |
| C26A G34U | 0.04 |
| C26A G34C | 0.05 |
| C26A G34A | 0.05 |
| C25U G47U | 0.07 |
| C25U G47C | 0.06 |
| C25U G47A | 0.09 |
| C25G G13A | 0.03 |
| C25G G13C | 0.01 |
| C25G G13U | 0.01 |
| C25G C26G | 0.12 |
| C25G C26U | 0.07 |
| C25G C26A | 0.01 |
| C25A G48A | 0.03 |

| Variant | self-cleavage |
| --- | --- |
| C25A G48U | 0.03 |
| C25A G48C | 0.03 |
| C26A C9U | 0.03 |
| C26A C9A | 0.02 |
| C26A C9G | 0.05 |
| C25G C31U | 0.05 |
| C25G C31G | 0.23 |
| C25G C31A | 0.02 |
| C25A G49U | 0.82 |
| C25A G49C | 0.04 |
| C25A G49A | 0.13 |
| U24G U43G | 0.07 |
| C25A U24C | 0.04 |
| C25A U24A | 0.04 |
| C25A U24G | 0.04 |
| C26A C32U | 0.01 |
| C26A C32A | 0.05 |
| C26A C32G | 0.03 |
| C25U C31U | 0.13 |
| C25U C31G | 0.31 |
| C25U C31A | 0.04 |
| C25U U43C | 0.13 |
| C25U U43G | 0.17 |
| C25U U43A | 0.29 |

| Variant | self-cleavage |
| --- | --- |
| C25U G53U | 0.11 |
| C25U G53C | 0.06 |
| C25U G53A | 0.25 |
| C25U U24C | 0.08 |
| C25U U24A | 0.06 |
| C25U U24G | 0.04 |
| C25U G45U | 0.05 |
| C25U G45C | 0.05 |
| C25U G45A | 0.06 |
| C25A G54C | 0.08 |
| C25A G54A | 0.12 |
| C25A G54U | 0.28 |
| C25G C27U | 0.07 |
| C25G C27G | 0.07 |
| C25G C27A | 0.02 |
| C25G G51U | 0.04 |
| C25G G51A | 0.07 |
| C25G G51C | 0.03 |
| C25A G19C | 0.03 |
| C25A G19U | 0.04 |
| C25A G19A | 0.06 |
| C26A | 0.06 |
| C25U G23C | 0.06 |
